Measured values from ChEMBL document CHEMBL3244271, “Synthetic sulfur-containing amino acids. Inhibition of transport systems in S37 ascites tumor cells” (J Med Chem, 1978).

Legend:
Type in all cases: cell-based
S37 [1] = experiment: Inhibition of L-type amino acid transporter-mediated [3H]-L-histidine uptake in mouse S37 cells assessed as residual activity at 10 mM after 2 mins by liquid scintillation counting analysis relative to control
Method in brief: (§1)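 Mouse-passaged S37 ascites cells were collected 6-8 days post-transplant, washed three times and resuspended in modified Krebs-Ringer phosphate buffer. L-system uptake used [3H]-L-histidine at 0.1 mM for 2 min at 20 °C. Incubation ended on pouring into chilled buffer, followed by three centrifugations to remove entrained label. Pellet wet weight was recorded, the EtOH lysate was scintillation-counted, and results are % of control, averaging duplicate runs on triplicate samples.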

S37 [2] = experiment: Inhibition of A-type amino acid transporter-mediated [3H]-L-histidine uptake in mouse S37 cells assessed as residual activity at 10 mM after 2 mins by liquid scintillation counting analysis relative to control
Method in brief: (§2)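 S37 ascites tumor cells were harvested 6-8 days after transplanting about 0.3 mL of a 1:10 packed-cell suspension. Cells were washed three times in modified Krebs-Ringer phosphate buffer, resuspended, and incubated with [3H]-L-histidine at 10 mM (A system) for 2 min at 20 °C. Uptake was stopped in chilled buffer, and cells were spun, rinsed and weighed wet. Pellets were lysed in 95% EtOH and counted by scintillation. Results are % of control, with duplicate runs on triplicate samples.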

S37 [3] = experiment: Inhibition of L-type amino acid transporter-mediated [3H]-L-histidine uptake in mouse S37 cells assessed as residual activity at 5 mM after 2 mins by liquid scintillation counting analysis relative to control
S37 [4] = experiment: Inhibition of A-type amino acid transporter-mediated [3H]-L-histidine uptake in mouse S37 cells assessed as residual activity at 5 mM after 2 mins by liquid scintillation counting analysis relative to control
S37 [5] = experiment: Inhibition of A-type amino acid transporter-mediated [3H]-L-histidine uptake in mouse S37 cells assessed as residual activity after 2 mins by liquid scintillation counting analysis relative to control; method in brief: as §2
S37 [6] = experiment: Inhibition of L-type amino acid transporter-mediated [3H]-L-histidine uptake in mouse S37 cells assessed as residual activity after 2 mins by liquid scintillation counting analysis relative to control; method in brief: as §1

## NC(CCS)C(=O)O (racemic)
S37 [1]
  Activity: 6%
S37 [2]
  Activity: 55%

## O=C(O)[C@@H]1CSCN1
S37 [3]
  Activity: 72%
S37 [4]
  Activity: 74%

## N[C@@H](CSCCSC[C@H](N)C(=O)O)C(=O)O
S37 [3]
  Activity: 52%
S37 [4]
  Activity: 70%

## CC1(C)N[C@H](C(=O)O)CS1
S37 [3]
  Activity: 45%
S37 [4]
  Activity: 68%

## CCSCC[C@H](N)C(=O)O
S37 [3]
  Activity: 11%
S37 [4]
  Activity: 63%

## NC1(C(=O)O)CCSCC1
S37 [5]
  Activity: 81%
S37 [6]
  Activity: 31%

## O=C(O)[C@@H]1CSCCN1
S37 [3]
  Activity: 51%
S37 [4]
  Activity: 73%

## O=C(O)C1NCCS1 (racemic)
S37 [1]
  Activity: 63%
S37 [2]
  Activity: 58%

## NC1CCSC1=O (stereo unspecified)
S37 [1]
  Activity: 96%
S37 [2]
  Activity: 119%

## CSCC[C@H](N)C(=O)O
S37 [3]
  Activity: 11%
S37 [4]
  Activity: 68%

## O=C(O)C1CCSCN1 (racemic)
S37 [1]
  Activity: 90%
S37 [2]
  Activity: 85%

## N[C@@H](CS)C(=O)O
S37 [3]
  Activity: 16%
S37 [4]
  Activity: 51%

## CC1N[C@H](C(=O)O)CS1 (stereo partly specified)
S37 [3]
  Activity: 70%
S37 [4]
  Activity: 72%
